For one data set, the system named is Felis catus. The data set is described as follows: Effective dose for lowering blood pressure in anesthetized cat when administered intravenously. The class given is functional. The following applies: iv. A digest of the protocol:
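Cats of either sex, 3–4 kg, under ether induction and chloralose (70 mg/kg iv). Compounds in distilled water or propylene glycol were given iv via the femoral vein at 0.01–10 mg/kg. Fall in mean arterial pressure read 10 min post-dose. ED20 taken graphically from the log dose-response curve, with doses run in triplicate.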

The test system of data set [1] is Canis familiaris. As to the kind of experiment: Dose required to produce 50 % increase in left ventricular dP/dt max in anesthetized dogs when administered intravenously. Type of data set: functional. The note with it: Canis lupus familiaris, Heart left ventricle, iv. In outline: (§1)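 Male mongrel dogs (10–18 kg), anesthetized with pentobarbital sodium 35 mg/kg iv, then infused with pentobarbitone 3–5 mg/kg per h, intubated and breathing spontaneously. Compounds in distilled water, given iv via the femoral vein in 0.1 mL/kg. Four to six doses between 0.01 and 3 mg/kg, 10–30 min apart. Percent change in LV dP/dt max over the initial value; ED50 taken from the dose-response curve.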

Data set [2] in a line: Acute toxicity in mice when administered intraperitoneally. The note with it: mouse, in vivo, ip. The class given is organism-based. A digest of the protocol: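 Mice (18-20 g), either sex; compound dissolved in distilled water or suspended in 0.5% (carboxymethyl)cellulose, injected ip at 10, 30, 100, 300 and 1000 mg/kg (1 mL/100 g body weight). Animals observed for 48 h. Approximate LD50 calculated by the Campbell and Richter method.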

Another data set is filed under the species Cavia porcellus. As to the kind of experiment: Positive inotropic activity in spontaneously beating guinea pig atria. Type of data set: functional, organism-based. In outline:
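Guinea pig atria, spontaneously beating, in Ringer solution at 32 °C gassed with 95% O2/5% CO2. Isometric force recorded at 0.5–1 g initial tension after 30 min stabilization. Compounds in water or propylene glycol given cumulatively at 0.01–30 μg/mL, with 7 min contact per dose. EC50 for a 50% force increase taken graphically from the dose-response curve, in triplicate.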

Data set [3] has as its system Canis familiaris. As to the kind of experiment: Fall in mean blood pressure in anesthetized dogs at a dose of 0.1 mg/kg. Type of data set: functional, Canis lupus familiaris. A digest of the protocol: (§2)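 Anesthesia was pentobarbital sodium 35 mg/kg iv, maintained with pentobarbitone 3–5 mg/kg per h. Male mongrel dogs, 10–18 kg, intubated for spontaneous breathing. Aqueous solutions were given iv via the femoral vein at 0.1 mL/kg, in escalating doses with 10–30 min between doses. Mean BP fall and percent heart-rate increase were recorded at each dose, with lead II ECG.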

The subject of data set [4] is Canis familiaris. As to the kind of experiment: Percent increase of heart rate in anesthetized dogs at a dose of 0.3 mg/kg. Type of data set: functional, Canis lupus familiaris. A digest of the protocol: as §2
Data set [5] deals with Canis familiaris. As to the kind of experiment: Percent increase of heart rate in anesthetized dogs at a dose of 0.03 mg/kg. Type of data set: functional, Canis lupus familiaris. In outline:
as §2

Data set [6] has as its system Canis familiaris. The data set is described as follows: Fall in mean blood pressure in anesthetized dogs at a dose of 1 mg/kg. Type of data set: functional, Canis lupus familiaris. A digest of the protocol: as §2
The species named for data set [7] is Canis familiaris. As to the kind of experiment: (§3) Percent increase in LV dP/dt max. Type of data set: functional, Canis lupus familiaris. In outline:
as §1

The species named for data set [8] is Canis familiaris. The data set is described as §3. The class given is functional, Canis lupus familiaris. In outline: as §1
This is another data set of the same source.

Data set [9] relates to Canis familiaris. As to the kind of experiment: Percent increase of heart rate in anesthetized dogs at a dose of 1 mg/kg. Type of data set: functional, Canis lupus familiaris. A digest of the protocol: as §2
The species entered for data set [10] is Canis familiaris. The data set is described as §3. Type of data set: functional, Canis lupus familiaris. In outline:
as §1
The source holds these as a separate data set.

The test system of data set [11] is Canis familiaris. As to the kind of experiment: Fall in mean blood pressure in anesthetized dogs at a dose of 0.3 mg/kg. Type of data set: functional, Canis lupus familiaris. In outline: as §2
The species entered for data set [12] is Canis familiaris. The description is as §3. Type of data set: functional, Canis lupus familiaris. A digest of the protocol:
as §1
The source holds these as a separate data set.

Data set [13] concerns Canis familiaris. The data set is described as follows: Percent increase of heart rate in anesthetized dogs at a dose of 0.1 mg/kg. Type of data set: functional, Canis lupus familiaris. In outline:
as §2

The structures appear in SMILES notation. Values after ≈ are worked out from the molar mass of the structure shown.

The compound `C=C[C@@]1(C)CC(=O)[C@]2(O)C3(C)C(C(OC(=O)CN4CCOCC4)C(O)[C@@]2(C)O1)C(C)(C)CC[C@@H]3O.Cl` (stereo partly drawn) came in with an ED20 in the data set with Felis catus of 3 mg/kg. In addition, the 50% effect level in the data set on Canis familiaris [1] (ED50) was put at a dose of 0.11 mg/kg. In data set [2], the LD50 was determined as 82.5 mg/kg. Besides, a half-maximal response in the data set filed under Cavia porcellus (EC50) required 0.5 µg/mL.

`C=C[C@@]1(C)CC(=O)[C@]2(O)C3(C)C(C(OC(=O)CCN4CCCCC4)C(O)[C@@]2(C)O1)C(C)(C)CC[C@@H]3O.Cl` (stereo partly drawn): the ED20 in the data set on Felis catus came out at 1 mg/kg. In addition, the ED50 in the data set with Canis familiaris [1] came to 0.3 mg/kg. Further, the LD50 in [2] amounted to 30 mg/kg. The compound further yielded an EC50 in the data set listed under Cavia porcellus of 0.5 µg/mL.

Regarding `C=C[C@@]1(C)CC(=O)[C@]2(O)C3(C)C(C(O)C(OC(=O)C(C)N4CCOCC4)[C@@]2(C)O1)C(C)(C)CC[C@@H]3O.Cl` (stereo partly drawn), the ED20 in the data set on Felis catus is 2 mg/kg. Also, the ED50 in the data set on Canis familiaris [1] was 0.04 mg/kg. In data set [2], this compound showed an LD50 of 30 mg/kg. Also, a half-maximal response in the data set filed under Cavia porcellus (EC50) required 0.27 µg/mL.

On to `C=C[C@@]1(C)CC(=O)[C@]2(O)C3(C)C(C(O)C(OC(=O)CN4CCOCC4)[C@@]2(C)O1)C(C)(C)CC[C@@H]3O.Cl` (stereo partly drawn), for which, in the data set on Canis familiaris [1], the ED50 amounted to 0.035 mg/kg. The compound further registered an LD50 in data set [2] of 25 mg/kg. This compound yielded an EC50 in the data set filed under Cavia porcellus of 0.35 µg/mL.

Regarding `C=C[C@@]1(C)CC(=O)[C@]2(O)C3(C)C(C(OC(=O)CCCN4CCN(C)CC4)C(O)[C@@]2(C)O1)C(C)(C)CC[C@@H]3O.Cl` (stereo partly drawn), in the data set on Felis catus, the ED20 turned out to be 1 mg/kg. Besides, it took a dose of 0.41 mg/kg to reach the 50% effect level in the data set with Canis familiaris [1] (ED50). For the same compound, the LD50 in data set [2] came out at 65 mg/kg. The compound further yielded an EC50 in the data set filed under Cavia porcellus of 0.2 µg/mL.

In the data set on Felis catus, `C=C[C@@]1(C)CC(=O)[C@]2(O)[C@@]3(C)[C@@H](O)CCC(C)(C)[C@@H]3[C@H](O)[C@H](OC(C)=O)[C@@]2(C)O1` [COLFORSIN] registered an ED20 of 0.038 mg/kg. In the data set with Canis familiaris [1], this compound returned an ED50 of 0.007 mg/kg. The same compound registered an LD50 in data set [2] of 92 mg/kg. Besides, the midpoint of the response in the data set listed under Cavia porcellus, the EC50, lay at 0.02 µg/mL (≈ 0.0487 µM).

For `C=C[C@@]1(C)CC(=O)[C@]2(O)C3(C)C(C(OC(=O)CN4CCCCC4)C(O)[C@@]2(C)O1)C(C)(C)CC[C@@H]3O.Cl` (stereo partly drawn), the BP in the data set with Canis familiaris [3] is on record as 8.8 mmHg; in the data set on Canis familiaris [6], 72 mmHg; with Canis familiaris [11], 30.2 mmHg. Further, the Heart rate was 9.8% with Canis familiaris [4], 6.2% in the data set with Canis familiaris [5], 13.8% in the data set with Canis familiaris [9] and 8.8% with Canis familiaris [13]. The compound also returned an ED20 in the data set with Felis catus of 3 mg/kg. Moreover, the Activity in the data set listed under Canis familiaris [7] is given as 64%; in the data set listed under Canis familiaris [8], 123%; in the data set filed under Canis familiaris [10], 48%; in the data set listed under Canis familiaris [12], 94%. In addition, it took a dose of 0.052 mg/kg to reach the 50% effect level with Canis familiaris [1] (ED50). For the same compound, in [2], the median lethal dose (LD50) worked out at 85 mg/kg. Besides, a half-maximal response in the data set listed under Cavia porcellus (EC50) required 1.8 µg/mL.

(Values after ChEMBL document CHEMBL1123969, “Cardiovascular effects of new water-soluble derivatives of forskolin” (J Med Chem, 1988).)
